The EternaBench riboswitch data

System: MS2 coat protein
Assay: apparent Kd, MS2 coat protein; higher = weaker binding; RNA-MaP array; FMN 200 µM where present
Summary of the method: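 Designs were transcribed by stalled E. coli RNA polymerase on Illumina sequencing-chip clusters. They were titrated with SNAP-549-labelled MS2 coat protein from 0.7 or 1.5 nM, doubling to 3 µM, without and then with constant ligand. Buffer: 100 mM Tris-HCl pH 7.5, 80 mM KCl, 4 mM MgCl2, BSA, DTT, yeast tRNA, Tween-20. Green signal was normalised to red-channel RNA signal and control-cluster median Fmax. Apparent Kd is the median of filtered per-cluster binding-curve fits.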

[1] = designed as: OFF switch for flavin mononucleotide, no ligand
[2] = ligand present: flavin mononucleotide, designed as: OFF switch for flavin mononucleotide
[3] = designed as: ON switch for flavin mononucleotide, no ligand
[4] = ligand present: flavin mononucleotide, designed as: ON switch for flavin mononucleotide

Sequence | apparent Kd [1] [nM] | apparent Kd [2] [nM] | apparent Kd [3] [nM] | apparent Kd [4] [nM]
CCUAUGUGAGGAUAUAGCCACAUUACGAAUAAGUAGUGUGGCUAGAAGGUACAUGAGGAUCACCCAUGUAUGGG | 167 | 84.1 |  | 
GACUAGGCAGGAUAUACAUGAGGAUCACCCAUGUGUCUGCGUUGGGCACGUGAACACCGUAGAAGGGCCUUGAC | 15.8 | 35 |  | 
UAUAUGUCAGGAUAUCGAUUGGAGCGGAAUUUAGCUUUGGUCGAGAAGGGACAUGAGGAUCACCCAUGUUCCUC | 30 | 142 |  | 
UGCGUAUACGGAGGAUAUGUACAGGUCGCCGUACAUGAGGAUCACCCAUGUGCAGAAGGCCGUAGCGCUAAACUGGAUUGCAAU | 11.4 | 57.3 |  | 
GGAGCAUAUGUCAGGAUAUCGUGGUCGAUAGAUCACGAGAAGGGACAUGAGGAUCACCCAUGUCUGUCCGCUCC | 14.2 | 16.4 |  | 
AAAAUUGGCAGAUAAAAGGUCACACAGGAUAUACUCCCAACAUGAGGAUCACCCAUGUACUGGCGGUAGAAGGGUGGGAUCCUC |  |  | 50.7 | 13.5
GUAGCAUUCUGAGGAUAUUCAUACCGGUAACGGACAUGAGGAUCACCCAUGUGGCGAAAGCCUUGGGAGAAGGCAGUAUGCUAC |  |  | 171 | 10
AGUCGGAGCAGAGGAUAUAUACAUGAGGAUCACCCAUGUAAAUGAAUAAGCUGGAAACAGCAUGUAUAGAAGGCUGCUCCGACA | 45.6 | 125 |  | 
UUUUUGUGAGGAUAUCAGUAGUAGAACAAUAGUACUACUACUGAGAAGGCACAUGAGGAUCACCCAUGUUCCUU | 16 | 34.6 |  | 
CACCGUUACAGAGGAUAUGAUACAUGAGGAUCACCCAUGUAAUAAAUGAGAAUUUCGAAUGUACCUCAGAAGGCUGGAACCGGC | 40.4 | 83.2 |  | 
GCUGGUCGAGGAUAUACAUGACGUGCUUCGGCACGAGGUCUACAUGAGGAUCACCCAUGUAGAAGGCGACCAGC | 30.8 | 225 |  | 
UUGCCACAUGAGGAUCACCCAUGUGAGGAUAUGGCCUGUUUGGCGUGUGCUGGCUCUGUCAGAAGGCGCGUGGG | 31.8 | 37.5 |  | 
GUUGUCUAUGUAGGAUAUGCGAGGCGAGCCUAAGCAGAAGGACAUGAGGAUCACCCAUGUAUUGCGGUCUGCGUUCAGAUCGCU | 38.1 | 141 |  | 
UUAUUGGGACAGAAGGGCAUUUACAUGAGGAUCACCCAUGUGUAUAGUUGCAGGAUAUGUAUUACAUGUGAAUCAUCAAAGUGC |  |  | 75.5 | 25.5
CAACUCGGAGGAUAUAGCUGUUCUAACAUGAGGAUCACCCAUGUGCAGUUCCUUGUUAGGCUAGAAGGCCGGUAUA | 40.6 | 99.1 |  | 
UUAUGAUAGAUAGGAUAUACAUUGGAUUUAAAAGUAGAAGGAUCAAGUGGGAAAUGAACAUGAGGAUCACCCAUGUAAUAGGUU |  |  | 109 | 78.6
AGUAAGAUGCAGAAGGUGUCAGCGAGAGCUACGACAUGAGGAUCACCCAUGUACUAGAUAGAGUACAAGGAUAUGCAUCUUACA |  |  | 729 | 35.1
CUGAUGUUAGGAUAUCAGGCUGUGCGCGAAAACGGGCGGCAUGAGAAGGAACAUGAGGAUCACCCAUGUGACGG | 47.3 | 124 |  | 

Sequence | apparent Kd [1] [nM] | apparent Kd [2] [nM] | apparent Kd [3] [nM] | apparent Kd [4] [nM]
GGUAAGAUGCAGAAGGUGUUAGCUAGAGCUACGACAUGAGGAUCACCCAUGUACUAGAAACAGUACAAGGAUAUGCAUCUUACA |  |  | 17.1 | 6.12
CUUAAGGCAGGAUAUGCUUUUUGUGACAUGAGGAUCACCCAUGUGAUGCAGUUUGGGUGUGCAGAAGGGCCUGAGU | 364 | 172 |  | 
CAACAGUCAGGAUAUGCAAAAAAAAAAAAAAAAAAAAAAAAGCAGAAGGGACAUGAGGAUCACCCAUGUUGUCG | 30 | 16.7 |  | 
UUAUGUUAUGUAGGAUAUCACUUUAAUUGAUUAAUAUAUGAAUAUAGAAUUUGAGAAGGACAUUUACAUGAGGAUCACCCAUGU | 12.3 | 8.5 |  | 
UGUCGGAGCAGAGGAUAUUACAUGAGGAUCACCCAUGUAUGAACCAAUAGCUGGAAACAGCAAUAUAAGAAGGCUGCUCCGACA | 5.59 | 5.48 |  | 
GGCGGUCGGGAGGAUAUUCGGGCUGUUUGGCUUGGAGAAGGCUCGACAUGAGGAUCACCCAUGUUGGUGUUUCC | 561 | 103 |  | 
AUUAUUAAGUUAGGAUAUAGUAAAAUGAUUUAGUUAGAAGGAGCUCACAUGAGGAUCACCCAUGUAAGAGGAUCACCCAUGUAU | 23.8 | 15.6 |  | 
UAUAUAUAGUAAGGAUAUGUAUUUAUUUGAUAAACAGAAGGUACUGACAUGAGGAUCACCCAUGUUUUAGUGUGGGCAUGUAGA | 81.6 | 131 |  | 
UUUAUAAAUUAGAAGGCGAGAUGAAUUACAAUAGACAUGAGGAUCACCCAUGUGUACCCAUGUUUUGAGGAUAUAGUCAUAUAU |  |  | 743 | 585
UACAGACAUGAGGAUCACCCAUGUAAGGAUAUCGGUACUAAUGGUAUAAUCUACUUAGCGAGAAGGUACAGUGU | 33.9 | 30.5 |  | 
GUGGUGCAUAUACGUGGAUGUACAUGAGGAUCACCCAUGUAAGAGGAUAUGCGGAUACUAGCUCAGUAGAAGGCUUACAAAUGA | 9.74 | 9.15 |  | 
AUGGAUACCACAGGAUAUAGCUAGCAUAGCUAGCUAGAAGGGUGGUCCAUCCUAUGUAAAUACAUGAGGAUCACCCAUGUGUCC |  |  | 403 | 207
GGACGUCACAUUAACAUGAGGAUCACCCAUGUCAAAAGACAUGAGGAUAUGCAUCCUAAUUGGAUGCAGAAGGCAUGGACGUCC |  |  | 449 | 35
UUAAUCUGAACAUGAGGAUCACCCAUGUAUCUUACCUUAGGACAGGAUAUAGAUGUUAAGAAUUACUAGAAGGGUCAGUAUAUU |  |  | 42.5 | 35.9
CAGCGAAAGCUGAAUCUGUAGAGAGAGGAUAUACGUCAUAAGAUGCAUACAUGAGGAUCACCCAUGUAGAAGGCUCUCUACAGU | 5.68 | 6.7 |  | 
ACAUACAUUCGAGGAUAUCAGUGAACAUAUUAUUGAGAAGGCGAUAUUAUUUUUAAUCUUAUUUACAUGAGGAUCACCCAUGUU |  |  | 22.6 | 19.6
GUCCUCAUGACAUGAGGAUCACCCAUGUAUUAUUUGUUAACUGAGGAUAUACUCUUAAUUUUUAUGUAGAAGGCAGAUUCGGUC | 35.6 | 39.9 |  | 
AGUGUGUGGCAGGAUAUUCUGAUCGUGAGUCGGGAAGAAGGGUCUACAUGAGGAUCACCCAUGUGAGCGGUUGA | 248 | 432 |  | 
